Key:
Human alphaherpesvirus 1 [1] = experiment: Antiviral activity against HSV1 in vero cells; type: functional, organism-based; details: Human alphaherpesvirus 1, Vero
Procedure, shortened: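 Yield reduction: confluent Vero cells were infected with HSV-1 ACR-29 at moi 1 pfu/cell for 1 h at 37 °C, washed, then given medium with varying compound concentrations. At 20 h they were freeze-thawed three times and spun at 400g for 10 min at 4 °C. Titre was read by plaque assay under 1% methylcellulose for 72 h with crystal violet stain. EC50 is the concentration inhibiting virus yield by 50%.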

Vero [2] = experiment: Selectivity index (CC50/EC50) in Vero cells; type: functional
Procedure, shortened: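 Ratio of CC50 (uninfected Vero, 72 h exposure) to EC50 (HSV-1 ACR-29 virus-yield inhibition in Vero); the two were determined in parallel.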

Human alphaherpesvirus 1 [3] = experiment: Antiviral activity against HSV1 at 50 uM; type: functional; details: Human alphaherpesvirus 1, ACR-29
Procedure, shortened: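 Vero cells (DMEM, 2% heat-inactivated FBS, 8% calf serum) were infected with HSV-1 strain ACR-29 at 1 PFU/cell for 2 h at 37 °C. The inoculum was then replaced with medium containing compound at 50 µM. After 3 days at 37 °C in 5% CO₂, supernatant titre (TCID50/mL) was measured by endpoint dilution (Reed–Muench) against untreated controls. Means of triplicates.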

Vero [4] = experiment: Cytotoxicity against Vero cells by MTT assay; type: functional; details: Chlorocebus sabaeus
Procedure, shortened: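 Uninfected Vero monolayers were exposed to a range of compound concentrations for 72 h at 37 °C. MTT ([…]) was then added for 4 h at 37 °C, followed by 10% SDS/0.01 N HCl overnight. Absorbance was read at 540 nm against a 690 nm reference. CC50 is the concentration reducing host-cell viability by 50%.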

Human alphaherpesvirus 1 [5] = experiment: Antiviral activity against HSV1 at 10 uM; type: functional; details: Human alphaherpesvirus 1, ACR-29
Procedure, shortened: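 Vero cells (DMEM with 2% heat-inactivated FBS plus 8% calf serum) infected with HSV-1 strain ACR-29 at 1 PFU/cell for 2 h at 37 °C. The inoculum was replaced with medium containing compound at 10 µM; untreated infected controls got medium only. After 3 days at 37 °C in 5% CO2, supernatant titre was read by endpoint dilution (TCID50/mL, Reed-Muench). Values are means of triplicates.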

| EC50 (Human alphaherpesvirus 1 [1]) [µM] | SMILES | Selectivity index (Vero [2]) | inhibition at 50 µM (Human alphaherpesvirus 1 [3]) [%] | CC50 (Vero [4]) [µM] | inhibition at 10 µM (Human alphaherpesvirus 1 [5]) [%] |
| --- | --- | --- | --- | --- | --- |
| 0.87 | CCOC(=O)c1cn(COCCO)c2cc(Cl)ccc2c1=O | 1375 | 99 | 1200 |  |
|  | Cc1ccc2c(=O)c(C(=O)O)cn(COCCO)c2c1 |  | 79 |  |  |
| 1.4 | O=C(O)c1cn(COCCO)c2cc(F)ccc2c1=O | >357 | 97 | > 500 |  |
|  | O=C(O)c1cn(COCCO)c2cc([N+](=O)[O-])ccc2c1=O |  | 77 |  |  |
| 2.3 | CCOC(=O)c1cn(COCCO)c2ccc(F)cc2c1=O | >217 | 97 | > 500 |  |
|  | COc1ccc2c(=O)c(C(=O)O)cn(COCCO)c2c1 |  | 79 |  |  |
|  | CCOC(=O)c1cn(COCCO)c2cc([N+](=O)[O-])ccc2c1=O |  | 77 |  |  |
| 2.2 | Cc1ccc2c(c1)c(=O)c(C(=O)O)cn2COCCO | >227 | 93 | > 500 |  |
|  | O=C(O)c1cn(COCCO)c2ccc(F)cc2c1=O |  | 70 |  |  |
|  | O=C(O)c1cn(COCCO)c2ccc(Br)cc2c1=O |  | 58 |  |  |
|  | CCOC(=O)c1cn(COCCO)c2cc(C)ccc2c1=O |  | 77 |  |  |
|  | CCOC(=O)c1cn(COCCO)c2ccc(Br)cc2c1=O |  | 84 |  |  |
| 1.5 | CCOC(=O)c1cn(COCCO)c2ccc([N+](=O)[O-])cc2c1=O | 640 | 95 | 960 |  |
|  | CCOC(=O)c1cn(COCCO)c2cc(OC)ccc2c1=O |  | 89 |  |  |
| 0.7 | O=C(O)c1cn(COCCO)c2cc(Cl)ccc2c1=O | 1714 | 96 | 1200 |  |
|  | CCOC(=O)c1cn(COCCO)c2ccc(C)cc2c1=O |  | 82 |  |  |
| 1.1 | O=C(O)c1cn(COCCO)c2ccc(Cl)cc2c1=O | 1273 | 98 | 1400 |  |
|  | O=C(O)c1cn(COCCO)c2ccc([N+](=O)[O-])cc2c1=O |  | 70 |  |  |
|  | COc1ccc2c(c1)c(=O)c(C(=O)O)cn2COCCO |  | 89 |  |  |
|  | CCOC(=O)c1cn(COCCO)c2cc(F)ccc2c1=O |  | 65 |  |  |
| 0.8 | CCOC(=O)c1cn(COCCO)c2ccc(Cl)cc2c1=O | 1562 | 97 | 1250 |  |
| 3.2 | CCOC(=O)c1cn(COCCO)c2ccc(OC)cc2c1=O | >156 | 99 | > 500 |  |

| SMILES | EC50 (Human alphaherpesvirus 1 [1]) [µM] | Selectivity index (Vero [2]) | inhibition at 50 µM (Human alphaherpesvirus 1 [3]) [%] | CC50 (Vero [4]) [µM] | inhibition at 10 µM (Human alphaherpesvirus 1 [5]) [%] |
| --- | --- | --- | --- | --- | --- |
| Nc1nc2c(ncn2COCCO)c(=O)[nH]1 [ACYCLOVIR] | 1.09 | 880 |  | 960 | 96 |

— ChEMBL document CHEMBL1138118, “Synthesis and anti-HSV-1 activity of quinolonic acyclovir analogues” (Bioorg Med Chem Lett, 2006)
